SMILES strings stand for the structures. Entries after “also recorded” stand apart in the source; their conditions may differ.

The experiment relates to adult S. mansoni. Kind of experiment: Single-concentration phenotypic severity score assay on adult worms. Type of experiment: cell-based, Schistosoma mansoni. Particulars: severity score assay at 5 μM. A digest of the protocol: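 Adult S. mansoni were exposed to test compound at 5 μM. Adherence, shape, density and mobility were scored visually at 2, 5, 24 and 48 h using a constrained set of phenotypic descriptors, each typically valued 1. The descriptor values were summed into a severity score from 0 (no activity) to 4 (maximal activity). Each compound was screened twice as a singleton and representative data are reported.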

For the molecule `O=C(Nc1cccc(C(F)(F)F)c1)c1cccc(C(F)(F)F)c1` [compound 33, 3-(Trifluoromethyl)-N-(3-(trifluoromethyl)phenyl)benzamide], the “Antischistosomal activity in words” value was “potency is lost”.
Under `O=C(Nc1cc(C(F)(F)F)cnn1)c1ccc(C(F)(F)F)cc1` [compound 49, 4-(Trifluoromethyl)-N-(5-(trifluoromethyl)pyridazin-3-yl)benzamide] stands “abolished activity; also recorded: inactive against the worm”.

Source of the values: PMC11932705 (Results in chemistry, 2024).
